This note sets out measurements from ChEMBL document CHEMBL1122937, “[(Aminomethyl)arloxy]acetic acid esters. A new class of high-ceiling diuretics. 3. Variation in the bridge between the aromatic rings to complete mapping of the receptor” (J Med Chem, 1985).

In data set [1] the test system is Rattus norvegicus. The data set can be described thus: Natriuretic potency expressed as oral dose necessary to produce an excretion of 2 mequiv of Na+/kg in the rat urine during the 4 hr period after dosing; Inactive. Format: functional, organism-based. In outline:
(§1)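 Rats were dosed orally in dose–response experiments. Urine volume, Na+, K+ and Cl- were measured. ED2 is the oral dose in mg/kg giving excretion of 2 mequiv Na+/kg in urine over the 4 h after dosing.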

Data set [2] concerns Rattus norvegicus. The data set can be described thus: Natriuretic potency expressed as oral dose necessary to produce an excretion of 2 mequiv of Na+/kg in the rat urine during the 4 hr period after dosing. Format: functional. In outline: as §1
The nature of data set [3]: pKa value was evaluated. Type of data set: physicochemical. In outline: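 UV absorption spectra were recorded in a buffer series spanning the pH range from fully protonated to fully deprotonated phenolic OH. Absorbance vs pH curves were fit by nonlinear regression, solving for the extinction coefficients of both forms and the pKa. For the amine pKa the buffers were extended to pH 12.0.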

Data set [4] is described as follows: Distribution coefficient in octanol-pH 7.0 phosphate buffer was measured at room temperature. Format: physicochemical.
For data set [5], the system named is Rattus norvegicus. The data set can be described thus: Natriuretic potency expressed as oral dose necessary to produce an excretion of 2 mequiv of Na+/kg in the rat urine during the 4 h period after dosing; Inactive. Format: functional, organism-based. In outline:
as §1

Calls of active or inactive are those of the source. The calls are words filed in the database; no cut-off is given here.

With `CCOC(=O)COc1ccc(C(=O)C(=O)c2ccc(O)c(CN)c2)c(Cl)c1Cl`, the ED2 entry in the data set on Rattus norvegicus [1] was “inactive”.
Take `CCOC(=O)COc1ccc(COc2ccc(O)c(CN)c2)c(Cl)c1Cl`: in the data set on Rattus norvegicus [1], the ED2 result was “inactive”.
For the molecule `CCOC(=O)COc1ccc(C(=O)Nc2ccc(O)c(CN)c2)c(Cl)c1Cl`, the ED2 entry with Rattus norvegicus [1] was “inactive”.
Consider `CCOC(=O)COc1ccc(Sc2ccc(O)c(CN)c2)c(Cl)c1Cl.Cl`, for which the ED2 in the data set on Rattus norvegicus [2] is 1 mg/kg.
For `CCOC(=O)COc1ccc(-c2ccc(O)c(CN)c2)c(Cl)c1Cl`, in the data set with Rattus norvegicus [1], the ED2 entry is “inactive”.
What is called pKa is the pH at which an ionisable group is half protonated. High values mean a weaker acid or stronger base, low ones a stronger acid or weaker base. The term logD denotes the decadic logarithm of the distribution of all forms, ionised or not, between an organic phase and buffer at a given pH. Lower therefore signals a more hydrophilic compound. Consider `CCOC(=O)COc1ccc(Oc2ccc(O)c(CN)c2)c(Cl)c1Cl.Cl`, for which, in data set [3], the pKa came to 8.55. In addition, the logD in data set [4] worked out at 1.82. Besides, in the data set on Rattus norvegicus [2], the ED2 came out at 0.8 mg/kg.
`CCOC(=O)COc1ccc(C(=O)c2ccc(O)c(CN)c2)cc1`: the pKa in data set [3] worked out at 7.34. In data set [4], this molecule returned a logD of 0.3.
In the case of `COC(=O)COc1ccc([S+]([O-])c2ccc(O)c(CN)c2)c(Cl)c1Cl.Cl` (stereo unspecified), in the data set with Rattus norvegicus [2], the ED2 is 16.3 mg/kg.
Molecule `CCOC(=O)COc1ccc(S(=O)(=O)c2ccc(O)c(CN)c2)c(Cl)c1Cl` had a pKa in data set [3] of 6.67. This molecule also had a logD in data set [4] of 1.25. In addition, the ED2 entry with Rattus norvegicus [5] is “inactive”.
`CCOC(=O)COc1ccc(Cc2ccc(O)c(CN)c2)c(Cl)c1Cl.Cl` had a pKa in data set [3] of 8.73. In data set [4], this molecule returned a logD of 1.66. Further, the ED2 with Rattus norvegicus [2] is 7.5 mg/kg.
As for `CCOC(=O)COc1ccc2c(-c3ccc(O)c(CN)c3)noc2c1Cl.Cl`, the ED2 with Rattus norvegicus [2] worked out at 35 mg/kg.
For `CCOC(=O)COc1ccc(C(=O)c2ccc(O)c(CN)c2)c(Cl)c1Cl.Cl`, the pKa in data set [3] was determined as 6.38. Further, in data set [4], the logD stood at 1.41. Besides, the ED2 in the data set with Rattus norvegicus [2] was 2.5 mg/kg.
